Assay results as given in ChEMBL document CHEMBL1155077, “Kinesin spindle protein (KSP) inhibitors. 9. Discovery of (2S)-4-(2,5-difluorophenyl)-n-[(3R,4S)-3-fluoro-1-methylpiperidin-4-yl]-2-(hydroxymethyl)-N-methyl-2-phenyl-2,5-dihydro-1H-pyrrole-1-carboxamide (MK-0731) for the treatment of taxane-refractory cancer” (J Med Chem, 2008).

Columns and labels:
[1] = Ratio of IC50 for induction of mitotic arrest in human […] to IC50 for induction of mitotic arrest in […] human KB-V-1 cells; type: functional
Summary of the method: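 Phospho-nucleolin mitotic-arrest assay in parental KB-3-1 and MDR1-overexpressing KB-V-1 cells (>500-fold higher MDR1 mRNA). Cells were treated in triplicate for 16 h across 10 000 to 0.1 nM (11-point, half-log series; 0.1% DMSO final). Total nucleolin was bead-captured from lysates and phospho-nucleolin detected by TG3 antibody plus a ruthenium-labelled secondary. Ratio = IC50 (KB-V-1) / IC50 (KB-3-1).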

Mus musculus = species: Mus musculus; experiment: Toxicity in naive mouse assessed as neutopenia after 6 days; type: organism-based; settings: in vivo, 144 h
Summary of the method: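 Naive mice dosed under protocols varying dose, vehicle and frequency, with survival as the end point; peripheral blood counts, including neutrophils, followed after dosing.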

A2780 = experiment: Induction of mitotic arrest in human A2780 cells expressing MDR1 after 16 hrs; type: functional, cell-based; settings: A2780, 16 h
[2] = biological target: Centromere-associated protein E (Homo sapiens, UniProt Q02224); experiment: Inhibition of cloned human CENP-E
[3] = Toxicity in clr:NU/NU-nuBR mouse assessed as maximum tolerated dose after 24 hrs; type: organism-based; settings: in vivo
Summary of the method: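 Naive, non-xenografted mice, in a large cohort. Drug was given by continuous delivery from subcutaneously implanted osmotic minipumps over 24 h. The maximum tolerated dose was set with survival as the end point, and peripheral blood counts were followed to assess myelosuppression.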

[4] = Inhibition of human KSP in presence of 30% mouse serum
Summary of the method: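 KSP ATPase assay as the primary one (0.25 nM KSP motor domain, microtubules, 1 mM ATP, pH 6.8, 3 h at RT, quinaldine red phosphate read-out), run with 30% mouse serum dialysed against reaction buffer (12-14 kDa cutoff). Mean of at least 3 experiments unless noted.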

Sequence of Centromere-associated protein E (Q02224 whole entry): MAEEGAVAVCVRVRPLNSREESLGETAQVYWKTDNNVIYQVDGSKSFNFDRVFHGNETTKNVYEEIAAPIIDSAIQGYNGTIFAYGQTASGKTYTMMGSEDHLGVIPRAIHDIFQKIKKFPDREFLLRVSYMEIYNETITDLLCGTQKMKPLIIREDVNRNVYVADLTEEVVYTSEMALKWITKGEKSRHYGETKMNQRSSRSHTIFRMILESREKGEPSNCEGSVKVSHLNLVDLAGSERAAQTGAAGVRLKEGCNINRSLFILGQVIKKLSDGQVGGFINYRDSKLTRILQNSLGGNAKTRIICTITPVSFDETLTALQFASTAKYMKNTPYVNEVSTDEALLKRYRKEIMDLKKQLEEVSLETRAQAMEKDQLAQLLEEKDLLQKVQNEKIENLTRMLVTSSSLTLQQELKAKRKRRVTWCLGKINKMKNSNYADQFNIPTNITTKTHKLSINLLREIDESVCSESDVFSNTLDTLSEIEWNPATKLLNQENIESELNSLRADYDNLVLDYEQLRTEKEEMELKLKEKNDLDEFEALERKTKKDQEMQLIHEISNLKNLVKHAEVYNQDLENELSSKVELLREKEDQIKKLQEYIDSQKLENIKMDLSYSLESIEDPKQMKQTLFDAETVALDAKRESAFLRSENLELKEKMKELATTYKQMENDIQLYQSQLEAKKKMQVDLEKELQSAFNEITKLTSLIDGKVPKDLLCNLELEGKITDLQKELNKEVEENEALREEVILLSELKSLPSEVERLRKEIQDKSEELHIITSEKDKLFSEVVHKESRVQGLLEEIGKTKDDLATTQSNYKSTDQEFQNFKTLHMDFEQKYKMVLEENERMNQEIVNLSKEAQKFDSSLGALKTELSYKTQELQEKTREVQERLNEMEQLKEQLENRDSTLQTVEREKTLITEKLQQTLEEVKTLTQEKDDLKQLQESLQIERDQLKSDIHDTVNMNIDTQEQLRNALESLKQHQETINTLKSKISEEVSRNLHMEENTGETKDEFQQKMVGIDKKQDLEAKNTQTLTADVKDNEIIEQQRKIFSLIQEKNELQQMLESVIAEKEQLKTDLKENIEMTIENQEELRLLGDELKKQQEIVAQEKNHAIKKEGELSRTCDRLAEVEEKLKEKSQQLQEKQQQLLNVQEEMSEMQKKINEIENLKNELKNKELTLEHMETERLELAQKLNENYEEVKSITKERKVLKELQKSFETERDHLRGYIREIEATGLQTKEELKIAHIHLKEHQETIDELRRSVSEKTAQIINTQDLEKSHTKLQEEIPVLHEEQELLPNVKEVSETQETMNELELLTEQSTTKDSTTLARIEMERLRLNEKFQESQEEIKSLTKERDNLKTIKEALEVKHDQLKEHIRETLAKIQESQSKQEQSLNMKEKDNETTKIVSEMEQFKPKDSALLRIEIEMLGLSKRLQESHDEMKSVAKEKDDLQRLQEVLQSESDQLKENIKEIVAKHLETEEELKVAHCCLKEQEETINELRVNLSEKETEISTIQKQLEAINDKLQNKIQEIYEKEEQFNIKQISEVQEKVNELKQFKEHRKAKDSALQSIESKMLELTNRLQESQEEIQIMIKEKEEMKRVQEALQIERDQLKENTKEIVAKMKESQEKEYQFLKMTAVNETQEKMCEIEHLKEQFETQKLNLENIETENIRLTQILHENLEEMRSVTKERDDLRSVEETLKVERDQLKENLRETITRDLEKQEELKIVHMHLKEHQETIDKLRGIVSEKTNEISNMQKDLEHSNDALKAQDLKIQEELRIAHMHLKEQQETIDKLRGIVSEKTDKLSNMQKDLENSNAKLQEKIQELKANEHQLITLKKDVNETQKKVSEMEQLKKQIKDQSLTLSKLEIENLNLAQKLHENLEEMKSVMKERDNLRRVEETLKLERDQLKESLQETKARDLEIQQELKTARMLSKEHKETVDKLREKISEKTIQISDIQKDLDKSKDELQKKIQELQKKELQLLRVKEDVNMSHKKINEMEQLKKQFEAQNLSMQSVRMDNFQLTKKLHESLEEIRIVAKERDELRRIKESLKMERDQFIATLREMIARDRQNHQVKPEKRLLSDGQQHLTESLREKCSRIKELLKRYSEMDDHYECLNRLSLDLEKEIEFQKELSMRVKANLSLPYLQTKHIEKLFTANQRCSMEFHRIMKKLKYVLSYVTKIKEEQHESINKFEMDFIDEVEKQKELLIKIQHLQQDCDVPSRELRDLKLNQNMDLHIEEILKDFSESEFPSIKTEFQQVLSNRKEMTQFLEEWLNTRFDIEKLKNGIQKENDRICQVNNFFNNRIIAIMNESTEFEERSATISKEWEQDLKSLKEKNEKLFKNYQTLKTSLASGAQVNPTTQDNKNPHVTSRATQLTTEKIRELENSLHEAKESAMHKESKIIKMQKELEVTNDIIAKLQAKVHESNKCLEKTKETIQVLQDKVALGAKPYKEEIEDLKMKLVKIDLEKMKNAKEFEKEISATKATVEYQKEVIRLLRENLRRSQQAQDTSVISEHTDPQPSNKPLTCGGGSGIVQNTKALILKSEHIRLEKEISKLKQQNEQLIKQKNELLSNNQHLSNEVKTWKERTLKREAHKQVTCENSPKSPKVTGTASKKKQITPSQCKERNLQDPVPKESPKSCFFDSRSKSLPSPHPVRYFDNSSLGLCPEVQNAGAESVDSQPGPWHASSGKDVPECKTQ

## CN1CC[C@H](N(C)C(=O)N2CC(c3cc(F)ccc3F)=C[C@@]2(CO)c2ccccc2)[C@H](F)C1
[1]
  Ratio: 4.5
Mus musculus
  Activity: Toxic
A2780
  EC50: 5.3 nM
[2]
  IC50: > 50000 nM
[3]
  MTD at 24 h: 12 mg/kg
[4]
  IC50: 29.1 nM
